Activity calls are given as the source filed them. The rule behind the calls is not given here.
Tests used:
[1] = system: Cellular tumor antigen p53 (Homo sapiens), P04637 [Y220C]; experiment: Activation of p53 Y220C mutant in human HuH7 cells assessed as increase in p21 mRNA level at 30 uM after 18 hrs by RT-PCR method; format: cell-based
How it was run: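 Real-time PCR. Cells were treated for 18 h, with 0.5% DMSO in both compound and control samples. Relative mRNA levels were quantified by the ΔΔCt method as fold-change against the untreated sample. Each sample was measured in triplicate, and data are given as mean ± SEM with an unpaired t-test.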

[2] = target: T1, Cellular tumor antigen p53 (Homo sapiens, UniProt P04637); experiment: Activation of p53 in human NUGC4 cells assessed as change in IGF1R mRNA level at 60 uM after 18 hrs by RT-PCR method relative to control; format: cell-based; conditions: read-out: FC
How it was run: (§1)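 p53 signaling qPCR array of 84 p53-pathway genes. Cells were treated in 6-well plates for 18 h with 0.5% DMSO in compound and control samples. Total RNA was extracted and fold-changes were obtained by the ΔΔCt method against untreated control, with β2-microglobulin (B2M) as housekeeping gene. Two independent biological replicates per cell line.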

[3] = system: Cellular tumor antigen p53 (Homo sapiens), P04637 [Y220C]; experiment: Activation of p53 Y220C mutant in human NUGC3 cells assessed as change in CDC25C mRNA level at 60 uM after 18 hrs by RT-PCR method relative to control; format: cell-based
How it was run: (§2)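 p53 signalling qPCR array covering 84 genes. Cells were exposed for 18 h, with 0.5% DMSO in both compound and control samples. Total RNA was extracted and purified. Fold-changes were calculated by ΔΔCt using β2-microglobulin (B2M) as the housekeeping gene. Two independent biological replicates were run per cell line.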

[4] = system: Cellular tumor antigen p53 (Homo sapiens), P04637 [Y220C]; experiment: Activation of p53 Y220C mutant in human NUGC3 cells assessed as change in CDKN2A mRNA level at 60 uM after 18 hrs by RT-PCR method relative to control; format: cell-based; how it was run: as §2
[5] = target: T1, Cellular tumor antigen p53; experiment: Activation of p53 in human NUGC4 cells assessed as change in TSC1 mRNA level at 60 uM after 18 hrs by RT-PCR method relative to control; format: cell-based; conditions: read-out: FC
[6] = target: T1, Cellular tumor antigen p53; experiment: Activation of p53 in human NUGC4 cells assessed as change in ATM mRNA level at 60 uM after 18 hrs by RT-PCR method relative to control; format: cell-based; conditions: read-out: FC
How it was run: (§3)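 p53 signalling qPCR array covering 84 p53 pathway genes. Cells were exposed for 18 h, and compound and control wells both held 0.5% DMSO. Total RNA was extracted and purified. Fold-changes were calculated by the ΔΔCt method against the untreated sample, with β2-microglobulin (B2M) as the housekeeping gene. Each cell line was run in two independent biological replicates.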

[7] = target: T1, Cellular tumor antigen p53; experiment: Activation of p53 in human NUGC4 cells assessed as change in RELA mRNA level at 60 uM after 18 hrs by RT-PCR method relative to control; format: cell-based; conditions: read-out: FC
[8] = target: T1, Cellular tumor antigen p53; experiment: Activation of p53 in human NUGC4 cells assessed as change in ATR mRNA level at 60 uM after 18 hrs by RT-PCR method relative to control; format: cell-based; conditions: read-out: FC; how it was run: as §3
[9] = target: T1, Cellular tumor antigen p53; experiment: Activation of p53 in human NUGC4 cells assessed as change in GADD45A mRNA level at 60 uM after 18 hrs by RT-PCR method relative to control; format: cell-based; conditions: read-out: FC; how it was run: as §1
[10] = system: Cellular tumor antigen p53 (Homo sapiens), P04637 [Y220C]; experiment: Activation of p53 Y220C mutant in human NUGC3 cells assessed as change in EGFR mRNA level at 60 uM after 18 hrs by RT-PCR method relative to control; format: cell-based; how it was run: as §2
[11] = system: Huh-7; experiment: Upregulation of p21 mRNA level in p53 Y220C mutant knockout human HuH7 cells at 30 uM after 18 hrs by RT-PCR method; format: functional, cell-based
[12] = system: Cellular tumor antigen p53 (Homo sapiens), P04637 [Y220C]; experiment: Activation of p53 Y220C mutant in human NUGC3 cells assessed as change in TP53AIP1 mRNA level at 60 uM after 18 hrs by RT-PCR method relative to control; format: cell-based; how it was run: as §3
[13] = system: Cellular tumor antigen p53 (Homo sapiens), P04637 [Y220C]; experiment: Activation of p53 Y220C mutant in human NUGC3 cells assessed as change in BAX mRNA level at 60 uM after 18 hrs by RT-PCR method relative to control; format: cell-based; how it was run: as §2
[14] = target: T1, Cellular tumor antigen p53; experiment: Activation of p53 in human NUGC4 cells assessed as change in EGR1 mRNA level at 60 uM after 18 hrs by RT-PCR method relative to control; format: cell-based; conditions: read-out: FC; how it was run: as §1
[15] = target: T1, Cellular tumor antigen p53; experiment: Activation of p53 in human NUGC4 cells assessed as change in CDKN1A mRNA level at 60 uM after 18 hrs by RT-PCR method relative to control; format: cell-based; conditions: read-out: FC; how it was run: as §1
[16] = target: T1, Cellular tumor antigen p53; experiment: Activation of p53 in human NUGC4 cells assessed as change in ADGRB1 mRNA level at 60 uM after 18 hrs by RT-PCR method relative to control; format: cell-based; conditions: read-out: FC; how it was run: as §3
[17] = target: T1, Cellular tumor antigen p53; experiment: Activation of p53 in human NUGC4 cells assessed as change in RPRM mRNA level at 60 uM after 18 hrs by RT-PCR method relative to control; format: cell-based; conditions: read-out: FC
[18] = target: T1, Cellular tumor antigen p53; experiment: Activation of p53 in human NUGC4 cells assessed as change in CDC25A mRNA level at 60 uM after 18 hrs by RT-PCR method relative to control; format: cell-based; conditions: read-out: FC; how it was run: as §1
[19] = target: T1, Cellular tumor antigen p53; experiment: Activation of p53 in human NUGC4 cells assessed as change in TADA3 mRNA level at 60 uM after 18 hrs by RT-PCR method relative to control; format: cell-based; conditions: read-out: FC
[20] = target: T1, Cellular tumor antigen p53; experiment: Activation of p53 in human NUGC4 cells assessed as change in BID mRNA level at 60 uM after 18 hrs by RT-PCR method relative to control; format: cell-based; conditions: read-out: FC; how it was run: as §3
[21] = target: T1, Cellular tumor antigen p53; experiment: Activation of p53 in human NUGC4 cells assessed as change in MDM2 mRNA level at 60 uM after 18 hrs by RT-PCR method relative to control; format: cell-based; conditions: read-out: FC; how it was run: as §1
[22] = system: Cellular tumor antigen p53 (Homo sapiens), P04637 [Y220C]; experiment: Activation of p53 Y220C mutant in human NUGC3 cells assessed as change in APAF1 mRNA level at 60 uM after 18 hrs by RT-PCR method relative to control; format: cell-based; how it was run: as §2
[23] = system: Cellular tumor antigen p53 (Homo sapiens), P04637 [Y220C]; experiment: Activation of p53 Y220C mutant in human NUGC3 cells assessed as change in IL6 mRNA level at 60 uM after 18 hrs by RT-PCR method relative to control; format: cell-based; how it was run: as §3
[24] = system: Cellular tumor antigen p53 (Homo sapiens), P04637 [Y220C]; experiment: Activation of p53 Y220C mutant in human NUGC3 cells assessed as change in MSH2 mRNA level at 60 uM after 18 hrs by RT-PCR method relative to control; format: cell-based; how it was run: as §3
[25] = target: T1, Cellular tumor antigen p53; experiment: Activation of p53 in human NUGC4 cells assessed as change in DNMT1 mRNA level at 60 uM after 18 hrs by RT-PCR method relative to control; format: cell-based; conditions: read-out: FC; how it was run: as §1
[26] = system: Cellular tumor antigen p53 (Homo sapiens), P04637 [Y220C]; experiment: Activation of p53 Y220C mutant in human NUGC3 cells assessed as change in PRKCA mRNA level at 60 uM after 18 hrs by RT-PCR method relative to control; format: cell-based; how it was run: as §3
[27] = target: T1, Cellular tumor antigen p53; experiment: Activation of p53 in human NUGC4 cells assessed as change in NF1 mRNA level at 60 uM after 18 hrs by RT-PCR method relative to control; format: cell-based; conditions: read-out: FC; how it was run: as §1
[28] = system: Cellular tumor antigen p53 (Homo sapiens), P04637 [Y220C]; experiment: Activation of p53 Y220C mutant in human NUGC3 cells assessed as change in FAS mRNA level at 60 uM after 18 hrs by RT-PCR method relative to control; format: cell-based; how it was run: as §2

Activity [1]: Active | fold induction at 60 µM [2]: 0.8 | fold change (FC) [3]: 0.7 | fold change (FC) [4]: 1.3 | fold induction at 60 µM [5]: 1.1 | fold induction at 60 µM [6]: 1 | fold induction at 60 µM [7]: 0.8 | fold induction at 60 µM [8]: 0.9 | fold induction at 60 µM [9]: 1.7 | fold change (FC) [10]: 1 | fold change (FC) [12]: 1.5 | fold change (FC) [13]: 1.1 | fold induction at 60 µM [14]: 0.7 | fold induction at 60 µM [15]: 1.3 | fold induction at 60 µM [16]: 2.9 | fold induction at 60 µM [17]: 7.9 | fold induction at 60 µM [18]: 0.4 | fold induction at 60 µM [19]: 1 | fold induction at 60 µM [20]: 0.7 | fold induction at 60 µM [21]: 0.8 | fold change (FC) [22]: 1.2 | fold change (FC) [23]: 6.4 | fold change (FC) [24]: 5.3 | fold induction at 60 µM [25]: 0.8 | fold change (FC) [26]: 1.1 | fold induction at 60 µM [27]: 0.8 | fold change (FC) [28]: 2.6
Structure (SMILES): CCNC(=O)c1c(O)c(I)c(-n2cccc2)c2sc(N(CC)CC)nc12
Activity [11]: inactive

— ChEMBL document CHEMBL4152234, “Aminobenzothiazole derivatives stabilize the thermolabile p53 cancer mutant Y220C and show anticancer activity in p53-Y220C cell lines” (Eur J Med Chem, 2018)
